Test results: ChEMBL document CHEMBL4028876, “Discovery of a Novel Piperidine-Based Inhibitor of Cholesteryl Ester Transfer Protein (CETP) That Retains Activity in Hypertriglyceridemic Plasma” (J Med Chem, 2017)
Active and inactive are the calls of the source. The calls are words filed in the database; no cut-off is given here.

Key:
[1] = tested on: Plasma; assay: Protein binding in human plasma using [14C]-labeled compound after 3 hrs by scintillation counting based ultracentrifugation method; assay type: ADME, cell-free
Method in brief: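 Human plasma spiked with [14C]-labelled compound at 50−10000 ng/mL, then ultracentrifuged 3 h at 37 °C at 306000g. Supernatant radioactivity is counted by scintillation. Bound fraction = (total − supernatant)/total.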

[2] = tested on: Serum; assay: Drug uptake in triglyceride rich lipoprotein fraction of human serum from human donors with normal triglyceride levels (<150 mg/dL) by LC-MS/MS method; assay type: ADME, cell-free
Method in brief: (§1)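 Pooled unfasted human serum (mean TG 122, 347 or 958 mg/dL) spiked with inhibitor to 500 ng/mL, 37 °C, 1 h. NaBr density-gradient ultracentrifugation, 18.5 h at 15 °C. Acetonitrile precipitation, glyburide internal standard, LC-MS/MS in duplicate. Result given as % of total across pools.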

[3] = Clearance in Sprague-Dawley rat plasma at 1 mg/kg, iv or 3 mg/kg, po by LC-ESI-MS/MS analysis; assay type: ADME, organism-based
Method in brief: (§2)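 Conscious 7-week-old male Sprague-Dawley rats on standard diet with free water. Dosing is 1 mg/kg iv bolus in N-methylpyrrolidin-2-one/PEG 200, or 3 mg/kg oral suspension in 0.5% aqueous methylcellulose. Blood is sampled at various time points after administration.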

[4] = tested on: NCI-H295R; assay: Toxicty in human NCI-H295R cells assessed as increase in aldosterone levels at 0.1 to 10000 nM after 24 hrs by scintillation proximity assay; assay type: toxicity, cell-based; settings: 10 µM
[5] = Selectivity for inhibition of CYP3A4 (unknown origin) to IC50 for inhibition of CETP in human plasma
[6] = 1-Octanol-phosphate buffered saline partition coefficient, log D of compound at […] by tandem mass spectrometry method; assay type: physicochemical
[7] = tested on: Syrian golden hamster; assay: Inhibition of CETP in Syrian hamster blood at 0.3 to 10 mg/kg, po dosed once daily for 2 weeks and measured 24 hrs post last dose; assay type: functional, organism-based; settings: Mesocricetus auratus
[8] = tested on: Rattus norvegicus; assay: Toxicity in cannulated Sprague-Dawley rat assessed as increase in mean arterial pressure at 5 mg/kg, iv by blood pressure transducer based method; assay type: organism-based; settings: in vivo
[9] = tested on: Serum; assay: Drug uptake in lipoprotein deficient serum fraction of human serum from human donors with triglyceride levels ( 300-500 and >750 mg/dL) by LC-MS/MS method; assay type: ADME, cell-free; method in brief: as §1
[10] = AUC (infinity) in Sprague-Dawley rat at 1 mg/kg, iv or 3 mg/kg, po by LC-ESI-MS/MS analysis; assay type: ADME, organism-based; settings: in vivo; method in brief: as §2
[11] = tested on: Syrian golden hamster; assay: Reduction in LDL cholesterol level in Syrian hamster plasma at 0.3 and 10 mg/kg, po dosed once daily for 2 weeks and measured 24 hrs post last dose by HPLC size exclusion chromatography method relative to control; assay type: functional, organism-based; settings: Mesocricetus auratus
Method in brief: (§3)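 Chow-fed hamsters gavaged once daily in the morning for 2 weeks (0.3, 1, 3, 10 mg/kg; vehicle 10 mL/kg). Blood is drawn from the abdominal vein under isoflurane 24 h post last dose, after a 16 h fast. Lipoprotein cholesterol is measured by Superose 6 HPLC with online enzymatic detection at 580 nm, standardized to control plasma. Mean ± SEM, n=6, Dunnett test.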

[12] = Drug uptake in Syrian hamster adipose tissue at 10 mg/kg, po dosed once daily for 14 days measured 24 hrs post last dose by LC-MS/MS method; assay type: ADME, organism-based, Mesocricetus auratus; settings: in vivo
Method in brief: (§4)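 Chow-fed hamsters dosed orally once daily for 14 days. Blood and ~100 mg adipose, adrenal and liver samples are taken 24 h after the final dose. Tissues are flash-frozen and stored at −80 °C. Total drug concentrations are measured by LC-MS/MS. Mean ± SEM, seven animals per group.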

[13] = tested on: Rattus norvegicus; assay: Toxicity in cannulated Sprague-Dawley rat assessed as increase in plasma aldosterone levels at 5 mg/kg, iv by radioimmunoassay; assay type: organism-based; settings: in vivo
[14] = tested on: Serum; assay: Drug uptake in LDL fraction of human serum from human donors with normal triglyceride levels (<150 mg/dL) by LC-MS/MS method; assay type: ADME, cell-free; method in brief: as §1
[15] = tested on: Serum; assay: Drug uptake in lipoprotein deficient serum fraction of human serum from human donors with normal triglyceride levels (<150 mg/dL) by LC-MS/MS method; assay type: ADME, cell-free; method in brief: as §1
[16] = target: T1, Cytochrome P450 3A4 (Homo sapiens, UniProt P08684); assay: Inhibition of CYP3A4 (unknown origin) in the presence of midozolam; assay type: ADME
T1 sequence (P08684 whole entry): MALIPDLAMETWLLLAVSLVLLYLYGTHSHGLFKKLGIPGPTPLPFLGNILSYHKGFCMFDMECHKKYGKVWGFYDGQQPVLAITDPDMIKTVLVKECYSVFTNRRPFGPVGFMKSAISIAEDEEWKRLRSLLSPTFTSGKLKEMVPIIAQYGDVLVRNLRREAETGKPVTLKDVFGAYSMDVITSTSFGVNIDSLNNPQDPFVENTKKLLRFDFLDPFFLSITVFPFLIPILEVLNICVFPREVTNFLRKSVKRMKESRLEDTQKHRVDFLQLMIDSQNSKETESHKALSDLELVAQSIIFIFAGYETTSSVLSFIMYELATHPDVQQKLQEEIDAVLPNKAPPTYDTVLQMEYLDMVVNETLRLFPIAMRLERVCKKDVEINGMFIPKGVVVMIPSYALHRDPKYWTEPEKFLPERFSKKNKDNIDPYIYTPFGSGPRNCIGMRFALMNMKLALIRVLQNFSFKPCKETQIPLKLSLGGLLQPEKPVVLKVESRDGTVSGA

[17] = Selectivity for inhibition of CYP2D6 (unknown origin) to IC50 for inhibition of CETP in human plasma
[18] = tested on: Serum; assay: Drug uptake in HDL fraction of human serum from human donors with normal triglyceride levels (<150 mg/dL) by LC-MS/MS method; assay type: ADME, cell-free; method in brief: as §1
[19] = Volume of distribution in Sprague-Dawley rat at 1 mg/kg, iv or 3 mg/kg, po by LC-ESI-MS/MS analysis; assay type: ADME, organism-based; settings: in vivo; method in brief: as §2
[20] = tested on: Serum; assay: Drug uptake in HDL fraction of human serum from human donors with triglyceride levels ( 300-500 and >750 mg/dL) by LC-MS/MS method; assay type: ADME, cell-free; method in brief: as §1
[21] = target: Cytochrome P450 2C9 (Homo sapiens, UniProt P11712); assay: Inhibition of CYP2C9 (unknown origin); assay type: ADME
Sequence of Cytochrome P450 2C9 (P11712 whole entry): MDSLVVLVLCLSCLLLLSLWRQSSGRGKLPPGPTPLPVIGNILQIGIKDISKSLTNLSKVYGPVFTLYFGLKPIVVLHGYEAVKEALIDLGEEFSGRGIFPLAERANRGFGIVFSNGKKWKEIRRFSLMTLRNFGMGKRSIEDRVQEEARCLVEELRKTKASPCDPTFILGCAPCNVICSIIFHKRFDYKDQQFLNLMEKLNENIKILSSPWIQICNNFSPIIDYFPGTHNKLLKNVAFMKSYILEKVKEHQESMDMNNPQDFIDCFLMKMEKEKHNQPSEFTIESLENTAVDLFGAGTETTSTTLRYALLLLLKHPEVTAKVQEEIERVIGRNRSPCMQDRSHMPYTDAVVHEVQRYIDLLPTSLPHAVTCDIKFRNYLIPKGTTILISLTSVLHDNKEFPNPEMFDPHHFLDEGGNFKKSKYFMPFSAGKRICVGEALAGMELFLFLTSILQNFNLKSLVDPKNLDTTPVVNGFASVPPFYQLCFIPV

[22] = target: T1, Cytochrome P450 3A4; assay: Inhibition of CYP3A4 (unknown origin) in the presence of testosterone; assay type: ADME
[23] = tested on: Hamster; assay: Ex vivo inhibition of CETP activity in hamster hypertriglyceridemia model treated with 100 mg/kg, iv Triton WR-1339 dosed 5 hrs post compound dose measured every 15 mins for 120 mins by fluorescence method; assay type: functional, organism-based; settings: Cricetinae
Method in brief: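 Chow-fed hamsters given a single gavage dose of compound or vehicle. Triton WR-1339 (100 mg/kg) or saline is given iv 5 h later, and plasma is taken 3 h after that. Plasma (final 80%) is mixed with fluorescent donor in 50 mM Tris-HCl pH 7.4, 150 mM NaCl, 2 mM EDTA. Ex/em 485/535 nm, read every 15 min for 120 min at 37 °C. Activity is the 30–90 min slope. Five animals per group.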

[24] = tested on: Syrian golden hamster; assay: Increase in HDL cholesterol level in Syrian hamster plasma at 0.3 and 10 mg/kg, po dosed once daily for 2 weeks and measured 24 hrs post last dose by HPLC size exclusion chromatography method relative to control; assay type: functional, organism-based; settings: Mesocricetus auratus; method in brief: as §3
[25] = Half life in Sprague-Dawley rat at 1 mg/kg, iv or 3 mg/kg, po by LC-ESI-MS/MS analysis; assay type: ADME, organism-based; settings: in vivo; method in brief: as §2
[26] = tested on: Serum; assay: Drug uptake in LDL fraction of human serum from human donors with triglyceride levels ( 300-500 and >750 mg/dL) by LC-MS/MS method; assay type: ADME, cell-free; method in brief: as §1
[27] = tested on: Syrian golden hamster; assay: Reduction in LDL cholesterol level in Syrian hamster plasma at 0.3 and 10 mg/kg, po dosed once daily for 2 weeks and measured 24 hrs post last dose by HPLC size exclusion chromatography method; assay type: functional, organism-based; settings: Mesocricetus auratus; method in brief: as §3
[28] = target: Cytochrome P450 2D6 (Homo sapiens, UniProt P10635); assay: Inhibition of CYP2D6 (unknown origin); assay type: ADME
Sequence of Cytochrome P450 2D6 (P10635 whole entry): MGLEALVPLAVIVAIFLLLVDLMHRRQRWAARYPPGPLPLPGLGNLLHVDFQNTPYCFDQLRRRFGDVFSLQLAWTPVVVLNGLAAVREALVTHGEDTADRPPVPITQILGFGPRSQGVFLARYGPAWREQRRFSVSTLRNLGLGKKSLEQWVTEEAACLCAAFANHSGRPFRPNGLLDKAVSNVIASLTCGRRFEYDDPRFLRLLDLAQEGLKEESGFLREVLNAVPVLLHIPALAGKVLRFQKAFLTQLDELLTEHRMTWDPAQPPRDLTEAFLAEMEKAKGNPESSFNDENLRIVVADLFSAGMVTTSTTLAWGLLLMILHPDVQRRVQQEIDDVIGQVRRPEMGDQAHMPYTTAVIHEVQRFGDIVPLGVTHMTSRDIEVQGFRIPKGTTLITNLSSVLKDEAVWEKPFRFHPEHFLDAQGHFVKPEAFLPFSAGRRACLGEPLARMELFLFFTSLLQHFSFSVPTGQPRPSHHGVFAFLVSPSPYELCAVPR

[29] = tested on: Serum; assay: Drug uptake in triglyceride rich lipoprotein fraction of human serum from human donors with triglyceride levels ( 300-500 and >750 mg/dL) by LC-MS/MS method; assay type: ADME, cell-free; method in brief: as §1
[30] = Drug uptake in Syrian hamster plasma at 10 mg/kg, po dosed once daily for 14 days measured 24 hrs post last dose by LC-MS/MS method; assay type: ADME, organism-based, Mesocricetus auratus; settings: in vivo; method in brief: as §4
[31] = Selectivity for inhibition of CYP2C9 (unknown origin) to IC50 for inhibition of CETP in human plasma
[32] = target: T2, Cholesteryl ester transfer protein (Homo sapiens) (UniProt P11597); assay: Inhibition of CETP activity in human serum at upto 1200 mg/dl serum triglyceride concentration by LC-MS/MS method; settings: in the assay text read “fluorescence method” for “LC-MS/MS method”
T2 sequence (whole entry): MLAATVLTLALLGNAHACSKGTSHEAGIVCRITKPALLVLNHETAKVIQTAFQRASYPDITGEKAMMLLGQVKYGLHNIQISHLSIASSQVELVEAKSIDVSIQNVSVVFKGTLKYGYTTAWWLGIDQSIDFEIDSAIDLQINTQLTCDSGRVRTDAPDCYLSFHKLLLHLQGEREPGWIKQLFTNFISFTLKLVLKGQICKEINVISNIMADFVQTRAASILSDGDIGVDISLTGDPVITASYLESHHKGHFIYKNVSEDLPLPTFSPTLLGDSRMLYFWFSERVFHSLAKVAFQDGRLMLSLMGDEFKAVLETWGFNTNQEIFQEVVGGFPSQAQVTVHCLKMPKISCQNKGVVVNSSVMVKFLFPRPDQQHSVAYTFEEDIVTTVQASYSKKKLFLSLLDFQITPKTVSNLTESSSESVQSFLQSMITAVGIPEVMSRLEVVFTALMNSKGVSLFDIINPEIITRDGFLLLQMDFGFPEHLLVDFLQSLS
Method in brief: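 Three human serum pools of differing triglyceride level. IC50 values are the mean of two replicates per pool.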

[33] = Drug uptake in Syrian hamster adrenal tissue at 10 mg/kg, po dosed once daily for 14 days measured 24 hrs post last dose by LC-MS/MS method; assay type: ADME, organism-based, Mesocricetus auratus, Adrenal gland; settings: in vivo; method in brief: as §4
[34] = tested on: Hamster; assay: Increase in HDL cholesterol levels in hamster plasma by HPLC size exclusion chromatography method relative to control; assay type: functional; settings: Cricetinae; method in brief: as §3
[35] = Oral bioavailability in Sprague-Dawley rat at 3 mg/kg by LC-ESI-MS/MS analysis; assay type: ADME, organism-based; settings: in vivo; method in brief: as §2

CC[C@@H]1C[C@H](N(Cc2cc(C(F)(F)F)cc(C(F)(F)F)c2)c2ncc(-c3cnn(C)c3)cn2)C[C@H](CC)N1C(=O)O[C@H]1CC[C@H](C(=O)O)CC1
PPB [1]: 99.4% | Drug uptake [2]: Active | clearance [3]: 1.5 mL/min/kg | Activity [4]: Non-Toxic | Selectivity ratio [5]: >170 | logD [6]: 5.2 | inhibition [7]: Active | Activity [8]: Non-Toxic | Drug uptake [9]: Active | AUC(0-inf) [10]: 27.2 µM·h | Activity [11]: Active | Drug uptake [12]: Not Active | Activity [13]: Non-Toxic | Drug uptake [14]: Active | Drug uptake [15]: Active | IC50 [16]: 10.6 µM | Selectivity ratio [17]: >170 | Drug uptake [18]: Active | Vd [19]: 0.57 L/kg | Drug uptake [20]: Active | IC50 [21]: 19 µM | IC50 [22]: > 50 µM | inhibition [23]: Active | Activity [24]: Dose-dependent effect | half-life [25]: 5.8 h | Drug uptake [26]: Active | Activity [27]: Dose-dependent effect | IC50 [28]: 31 µM | Drug uptake [29]: Active | Drug uptake [30]: Active | Selectivity ratio [31]: >170 | inhibition [32]: Active | Drug uptake [33]: Not Active | Activity [34]: Dose-dependent effect | bioavailability [35]: 43%
